{"data": "Measurements collected from several papers", "TPR": "Trypanothione reductase (TPR, Trypanosoma cruzi, UniProt P28593)", "NPSR1": "Neuropeptide S receptor (NPSR1, Homo sapiens, UniProt Q6W5P4)", "Aldo-keto reductase family 1 member A1": "Aldo-keto reductase family 1 member A1 (Rattus norvegicus, UniProt P51635)", "PTPN12": "Tyrosine-protein phosphatase non-receptor type 12 (PTPN12, Homo sapiens, UniProt Q05209)", "Fructose-1,6-bisphosphatase 1 G27P": "Fructose-1,6-bisphosphatase 1 (Mus musculus, UniProt Q9QXD6, G27P)", "GRM3": "Metabotropic glutamate receptor 3 (GRM3, Homo sapiens, UniProt Q14832)", "SLC6A2": "Sodium-dependent noradrenaline transporter (SLC6A2, Homo sapiens, UniProt P23975)", "Dual specificity calcium/calmodulin-dependent 3',5'-cyclic nucleotide phosphodiesterase 1B": "Dual specificity calcium/calmodulin-dependent 3',5'-cyclic nucleotide phosphodiesterase 1B (Homo sapiens, UniProt Q01064)", "note": "Protocols differ between the studies behind these lines."}
{"Structure (SMILES)": "CN1c2c(nc(N)[nH]c2=O)NC[C@@H]1CNc1ccc(C(=O)N[C@@H](CCC(=O)O)C(=O)O)cc1", "target": "Folate receptor beta (FOLR2, Homo sapiens, UniProt P14207)", "test": "cell-free assay, ELISA", "IC50 [µM]": 0.196}
{"Structure (SMILES)": "Cc1ccc(OCC(O)Cn2c(=N)n(CCN3CCCCC3)c3ccccc32)cc1 (stereo not drawn)", "target": "TPR", "test": "enzyme activity, inhibitor", "IC50 [µM]": "≤ 10"}
{"Structure (SMILES)": "N=c1c2c(ncn1Cc1ccccc1)Oc1ccc3ccccc3c1C2c1ccccc1 (stereo not drawn)", "target": "NPSR1", "test": "cAMP, antagonist, TR-FRET", "IC50 [µM]": 3.07}
{"Structure (SMILES)": "COc1ccc2nc(/N=C3/NC(=O)C(=Cc4ccc(O)cc4)S3)sc2c1", "target": "Aldo-keto reductase family 1 member A1", "test": "enzyme activity, inhibitor, absorbance", "setting": "pH 7.2", "IC50 [µM]": 1.24}
{"Structure (SMILES)": "Nc1nccc2cc(CNC(=O)c3cnn(Cc4ccc(Cn5ccccc5=O)cc4)c3)ccc12", "target": "Plasma kallikrein (KLKB1, Homo sapiens, UniProt P03952)", "test": "enzyme activity, inhibitor", "setting": "with preincubation", "IC50 [µM]": 0.00059}
{"Structure (SMILES)": "COc1cccc(C2c3c(ncn(-c4ccccc4-c4ccccc4)c3=N)Oc3ccc4ccccc4c32)c1 (stereo not drawn)", "target": "NPSR1", "test": "cAMP, antagonist, TR-FRET", "IC50 [µM]": 38.7}
{"Structure (SMILES)": "O=C(Nc1ccn(Cc2ccc(O)cc2C(F)(F)F)n1)c1c(F)cccc1F", "target": "Short transient receptor potential channel 3 (TRPC3, Homo sapiens, UniProt Q13507)", "test": "ion current, inhibitor", "IC50 [µM]": "> 10"}
{"Structure (SMILES)": "O=C(Oc1cc(O)cc2c1C[C@@H](OC(=O)c1cc(O)c(O)c(O)c1)[C@@H](c1cc(O)c(O)c(O)c1)O2)c1cc(O)c(O)c(O)c1", "target": "PTPN12", "test": "enzyme activity, inhibitor", "IC50 [µM]": 0.02}
{"Structure (SMILES)": "N=c1c2c(ncn1-c1ccccc1)Oc1ccc3ccccc3c1C2c1ccc2c(c1)CCO2 (stereo not drawn)", "target": "NPSR1", "test": "cAMP, antagonist, TR-FRET", "IC50 [µM]": 3.07}
{"Structure (SMILES)": "O=S1(=O)O[C@@H]2[C@H](O)[C@@H](O)[C@H](O)[C@@H](CO)[C@@H]2O1", "target": "bglA (Thermotoga maritima, UniProt Q08638)", "test": "enzyme activity, inhibitor", "setting": "pH 6.8, with preincubation", "IC50 [µM]": "> 100"}
{"Structure (SMILES)": "COc1cccc(C2c3c(ncn(-c4ccc(F)cc4)c3=N)Oc3ccc4ccccc4c32)c1 (stereo not drawn)", "target": "NPSR1", "test": "calcium signal, antagonist", "IC50 [µM]": 3.48}
{"Structure (SMILES)": "O=S(=O)(Nc1nc2cc(Cl)ccc2o1)c1cc(Cl)ccc1Cl", "target": "Fructose-1,6-bisphosphatase 1 G27P", "test": "enzyme activity, inhibitor", "IC50 [µM]": "> 100"}
{"Structure (SMILES)": "ClCCOC(c1ccccc1)c1ccccc1", "target": "TPR", "test": "enzyme activity, inhibitor, absorbance", "IC50 [µM]": 82.9}
{"Structure (SMILES)": "COc1ccc(-c2cc(C(N)=O)ncc2OCc2ccnc(OC)c2)c(F)c1", "target": "GRM3", "test": "ion flux, antagonist", "IC50 [µM]": "> 10"}
{"Structure (SMILES)": "COc1ccc2c(Oc3ccc4c(C(=O)Nc5ccccc5N)cccc4c3)ccnc2c1", "target": "Tyrosine-protein kinase Fgr (FGR, Homo sapiens, UniProt P09769)", "test": "enzyme activity, inhibitor", "IC50 [µM]": "> 0.5"}
{"Structure (SMILES)": "CN(C)CCCN1c2ccccc2Sc2ccc(Cl)cc21", "target": "TPR", "test": "enzyme activity, inhibitor, absorbance", "IC50 [µM]": 6.32}
{"Structure (SMILES)": "COc1ccc2nc(/N=C3/NC(=O)C(=Cc4cc(OC)c(O)c(OC)c4)S3)sc2c1", "target": "Aldo-keto reductase family 1 member A1", "test": "enzyme activity, inhibitor, absorbance", "setting": "pH 7.2", "IC50 [µM]": 42.1}
{"Structure (SMILES)": "c1ccc(CCC2CCN(CCCn3nnnc3C(c3ccccc3)c3ccccc3)CC2)cc1", "target": "SLC6A2", "test": "transporter uptake, inhibitor", "IC50 [µM]": 0.41}
{"Structure (SMILES)": "Clc1ccc2c(c1)N(CCCN1CCN(CCCc3ccccc3)CC1)c1ccccc1S2", "target": "TPR", "test": "enzyme activity, inhibitor, absorbance", "IC50 [µM]": 0.75}
{"Structure (SMILES)": "Cc1cnc(-c2ccc(-c3ccc(NC(=O)Nc4c(F)cc(F)cc4F)cc3F)c3c2C(=O)NC3)[nH]1", "target": "Serine/threonine-protein kinase 10 (STK10, Homo sapiens, UniProt O94804)", "test": "enzyme activity, inhibitor", "IC50 [µM]": 0.0433}
{"Structure (SMILES)": "COc1cccc(C2c3c(ncn(-c4cccc(C#N)c4)c3=N)Oc3ccc4ccccc4c32)c1 (stereo not drawn)", "target": "NPSR1", "test": "cAMP, antagonist, TR-FRET", "IC50 [µM]": 19.4}
{"Structure (SMILES)": "CCN(CC)C(=S)SSC(=S)N(CC)CC", "target": "PTPN12", "test": "enzyme activity, inhibitor, fluorescence", "IC50 [µM]": "> 500"}
{"Structure (SMILES)": "COc1ccc2nc(/N=C3/NC(=O)C(=Cc4ccc(Cl)cc4)S3)sc2c1", "target": "Aldo-keto reductase family 1 member A1", "test": "enzyme activity, inhibitor, absorbance", "setting": "pH 7.2", "IC50 [µM]": 18.3}
{"Structure (SMILES)": "Fc1ccc(C(c2ccc(F)cc2)c2nnnn2CCCCN2CCC(c3ccccc3)CC2)cc1", "target": "SLC6A2", "test": "transporter uptake, inhibitor", "IC50 [µM]": 0.675}
{"Structure (SMILES)": "O=P(O)(O)OC[C@H]1O[C@@](CO)(OP(=O)(O)O)[C@@H](O)[C@@H]1O", "target": "Fructose-1,6-bisphosphatase 1 G27P", "test": "enzyme activity, inhibitor", "IC50 [µM]": 1.52}
{"Structure (SMILES)": "Cn1ccc(COc2cnc(C(N)=O)cc2-c2ccc(F)cc2)n1", "target": "GRM3", "test": "ion flux, antagonist", "IC50 [µM]": "> 10"}
{"Structure (SMILES)": "CCN(CC)CCn1c(=N)n(CC(=O)c2ccc(C)cc2)c2ccccc21", "target": "TPR", "test": "enzyme activity, inhibitor", "IC50 [µM]": "≤ 10"}
{"Structure (SMILES)": "COc1cccc(C2c3c(ncn(-c4cccc(C)c4)c3=N)Oc3ccc4ccccc4c32)c1 (stereo not drawn)", "target": "NPSR1", "test": "calcium signal, antagonist", "IC50 [µM]": 4.38}
{"Structure (SMILES)": "CCCc1ccccc1", "target": "TPR", "test": "enzyme activity, inhibitor, absorbance", "IC50 [µM]": "> 100"}
{"Structure (SMILES)": "NC(=O)c1cccc(-c2cccc(OC(=O)NC3CCCCC3)c2)c1", "target": "Cocaine esterase (CES2, Homo sapiens, UniProt O00748)", "test": "enzyme activity, inhibitor", "IC50 [µM]": 0.072}
{"Structure (SMILES)": "Clc1ccc(C(c2ccccc2)c2nnnn2CCCCN2CCN(CCCc3ccccc3)CC2)cc1 (stereo not drawn)", "target": "SLC6A2", "test": "transporter uptake, inhibitor", "IC50 [µM]": 0.745}
{"Structure (SMILES)": "COc1cccc(C2c3c(ncn(-c4ccccc4C)c3=N)Oc3ccc4ccccc4c32)c1 (stereo not drawn)", "target": "NPSR1", "test": "cAMP, antagonist, TR-FRET", "IC50 [µM]": 9.72}
{"Structure (SMILES)": "O=C1NC(=O)/C(=C/c2ccc(OCCNc3nc4c(cnn4C4CCCC4)c(=O)[nH]3)c(F)c2)S1", "target": "Dual specificity calcium/calmodulin-dependent 3',5'-cyclic nucleotide phosphodiesterase 1B", "test": "enzyme activity, inhibitor", "IC50 [µM]": 0.0065}
{"Structure (SMILES)": "Clc1ccc(C(c2ccccc2)c2nnnn2CCCCN2CCC(CCCc3ccccc3)CC2)cc1 (stereo not drawn)", "target": "SLC6A2", "test": "transporter uptake, inhibitor", "IC50 [µM]": 0.232}
{"Structure (SMILES)": "Cc1ccc(C(O)Cn2c(=N)n(CCN3CCCCC3)c3ccccc32)cc1 (stereo not drawn)", "target": "TPR", "test": "enzyme activity, inhibitor", "IC50 [µM]": "≤ 10"}
{"Structure (SMILES)": "CN1CCN(c2ccc(Nc3ncc4cc(C#N)c(=O)n(C5CCCC5)c4n3)cc2)CC1", "target": "MAP kinase-interacting serine/threonine-protein kinase 2 (MKNK2, Homo sapiens, UniProt Q9HBH9)", "test": "enzyme activity, inhibitor", "IC50 [µM]": 4.41}
{"Structure (SMILES)": "COc1ccc(-c2cc(C(N)=O)ncc2OCc2ccnc(C)c2)c(F)c1", "target": "GRM3", "test": "ion flux, antagonist", "IC50 [µM]": "> 10"}
{"Structure (SMILES)": "ClCCOC1c2ccccc2CCc2ccccc21", "target": "TPR", "test": "enzyme activity, inhibitor, absorbance", "IC50 [µM]": 29.7}
{"Structure (SMILES)": "N=c1c2c(ncn1-c1ccccc1)Oc1ccc3ccccc3c1C2c1ccc2c(c1)OCCO2 (stereo not drawn)", "target": "NPSR1", "test": "cAMP, antagonist, TR-FRET", "IC50 [µM]": 3.07}
{"Structure (SMILES)": "Cc1nn2c(-c3c(C)nn(C)c3-c3ccc(C(F)(F)F)cc3)nc(CO)c2c(=O)[nH]1", "target": "Dual specificity calcium/calmodulin-dependent 3',5'-cyclic nucleotide phosphodiesterase 1B", "test": "enzyme activity, inhibitor", "IC50 [µM]": 5.26}
{"Structure (SMILES)": "O=C(O)c1cc(O)c2c(c1)[C@H]([C@H]1c3cc(C(=O)O)cc(O)c3C(=O)c3c(O[C@@H]4O[C@H](CO)[C@@H](O)[C@H](O)[C@H]4O)cccc31)c1cccc(O[C@@H]3O[C@H](CO)[C@@H](O)[C@H](O)[C@H]3O)c1C2=O", "target": "PTPN12", "test": "enzyme activity, inhibitor", "IC50 [µM]": 0.2}
{"Structure (SMILES)": "N=c1n(CCN2CCCCC2)c2ccccc2n1CC(O)COc1ccccc1 (stereo not drawn)", "target": "TPR", "test": "enzyme activity, inhibitor", "IC50 [µM]": "≤ 10"}
{"Structure (SMILES)": "Cc1ccc(C(=O)Nc2ccc(S(=O)(=O)O)c3cc(S(=O)(=O)O)cc(S(=O)(=O)O)c23)cc1NC(=O)c1cccc(NC(=O)Nc2cccc(C(=O)Nc3cc(C(=O)Nc4ccc(S(=O)(=O)O)c5cc(S(=O)(=O)O)cc(S(=O)(=O)O)c45)ccc3C)c2)c1", "target": "PTPN12", "test": "enzyme activity, inhibitor", "IC50 [µM]": 11}
{"Structure (SMILES)": "COc1ccc(-c2cc(C(N)=O)ncc2OCc2ccn(C)n2)c(F)c1", "target": "GRM3", "test": "ion flux, antagonist", "IC50 [µM]": "> 10"}
{"Structure (SMILES)": "C1CNCCN1", "target": "TPR", "test": "enzyme activity, inhibitor, absorbance", "IC50 [µM]": "> 100"}
{"Structure (SMILES)": "c1ccc(CCC2CCN(CCCCn3nnnc3C(c3ccccc3)c3ccccc3)CC2)cc1", "target": "SLC6A2", "test": "transporter uptake, inhibitor", "IC50 [µM]": 0.274}
{"Structure (SMILES)": "CO/N=C(\\C(=O)N[C@@H]1C(=O)N2C(C(=O)O)=C(COC(C)=O)CS[C@H]12)c1csc(N)n1", "target": "PTPN12", "test": "enzyme activity, inhibitor, fluorescence", "IC50 [µM]": 70}
{"Structure (SMILES)": "COc1ccc(-c2cc(C(N)=O)ncc2OCc2ccncc2)c(F)c1", "target": "GRM3", "test": "ion flux, antagonist", "IC50 [µM]": "> 10"}
{"Structure (SMILES)": "N=c1n(CCN2CCCCC2)c2ccccc2n1CC(O)COc1ccc(Cl)cc1Cl (stereo not drawn)", "target": "TPR", "test": "enzyme activity, inhibitor", "IC50 [µM]": "≤ 10"}
{"Structure (SMILES)": "COc1ccc(-c2cc(C(N)=O)ncc2OCc2ccc(OC)nc2)c(F)c1", "target": "GRM3", "test": "ion flux, antagonist", "IC50 [µM]": "> 10"}
{"Structure (SMILES)": "O=C1c2ccccc2-c2cccc3cccc1c23", "target": "PTPN12", "test": "enzyme activity, inhibitor, fluorescence", "IC50 [µM]": "> 150"}
{"Structure (SMILES)": "COc1ccc(-c2nsc(NC(=O)[C@@H]3C[C@H]3C)c2C)cc1", "target": "GRM3", "test": "calcium signal, antagonist", "IC50 [µM]": "> 12.5"}
{"Structure (SMILES)": "O=C1c2ccccc2C(=O)c2c(O)c(O)cc(O)c21", "target": "PTPN12", "test": "enzyme activity, inhibitor, fluorescence", "IC50 [µM]": 7}
{"Structure (SMILES)": "O=c1[nH]c(=S)n(Cc2ccc(Cl)cc2CNCC(F)(F)F)c2cc[nH]c12", "target": "Myeloperoxidase (MPO, Homo sapiens, UniProt P05164)", "test": "enzyme activity, inhibitor", "IC50 [µM]": 0.035}
